{"source": "ChEMBL document CHEMBL1268892", "about": "“Antidotes to anthrax lethal factor intoxication. Part 1: Discovery of potent lethal factor inhibitors with in vivo efficacy” (Bioorg Med Chem Lett, 2010)", "key": {"[1]": {"test": "Solubility of the compound in 50% DNSO/PBS", "type": "physicochemical", "settings": "50% DMSO/PBS"}, "[2]": {"test": "Lipophilicity, log D of the compound at pH 7.4", "type": "physicochemical", "settings": "buffer"}, "Lethal factor": {"molecular_target": "T1, Lethal factor (Bacillus anthracis, UniProt P15917)", "T1 sequence (P15917 whole entry)": "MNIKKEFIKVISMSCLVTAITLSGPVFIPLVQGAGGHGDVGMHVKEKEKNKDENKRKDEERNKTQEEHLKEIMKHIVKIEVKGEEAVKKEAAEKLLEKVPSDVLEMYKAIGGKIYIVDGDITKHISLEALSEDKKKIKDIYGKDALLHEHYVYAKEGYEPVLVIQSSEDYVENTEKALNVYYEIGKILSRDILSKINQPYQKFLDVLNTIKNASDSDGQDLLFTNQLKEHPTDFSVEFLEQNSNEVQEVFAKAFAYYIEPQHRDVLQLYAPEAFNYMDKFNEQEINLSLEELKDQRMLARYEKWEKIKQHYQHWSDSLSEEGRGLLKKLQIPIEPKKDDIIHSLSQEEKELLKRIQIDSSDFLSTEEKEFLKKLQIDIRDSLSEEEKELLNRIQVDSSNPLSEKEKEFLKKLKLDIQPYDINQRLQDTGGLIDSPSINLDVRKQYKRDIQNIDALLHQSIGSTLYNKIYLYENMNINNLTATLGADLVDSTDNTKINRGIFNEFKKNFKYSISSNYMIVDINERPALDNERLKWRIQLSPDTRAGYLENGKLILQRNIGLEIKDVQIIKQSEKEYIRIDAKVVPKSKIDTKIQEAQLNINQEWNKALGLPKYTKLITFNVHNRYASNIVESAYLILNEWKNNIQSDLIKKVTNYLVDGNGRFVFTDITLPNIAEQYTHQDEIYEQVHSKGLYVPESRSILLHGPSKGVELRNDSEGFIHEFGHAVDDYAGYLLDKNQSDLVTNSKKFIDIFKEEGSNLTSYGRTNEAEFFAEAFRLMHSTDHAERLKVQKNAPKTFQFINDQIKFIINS", "test": "Inhibition of Bacillus anthracis lethal factor assessed as proteolysis using MCA-KKVYPYPME-Dap(Dnp)-NH2 peptide substrate by FRET assay", "how_it_was_run": "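Purified LF at 0.5 nM final with 40 μM peptide substrate in 20 mM HEPES pH 7.4, 0.1% Tween-20, 0.5 mg/mL BSA. The reaction was started by adding enzyme and incubated 4 h at 23°C to reach a steady-state rate. Cleavage was read as fluorescence increase (λex 324 nm, λem 395 nm). Ki was fitted to the tight-binding equation. Values are means of three experiments.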"}, "Rattus norvegicus [3]": {"system": "Rattus norvegicus", "test": "Inhibition of lethal factor-induced toxicity in Fischer 344 rat assessed as increase in median survival time at 5 mg/kg, iv relative to control", "type": "functional, organism-based", "set-up": "dose 5 mg/kg"}, "Rattus norvegicus [4]": {"system": "Rattus norvegicus", "test": "Inhibition of lethal factor-induced toxicity in Fischer 344 rat assessed as increase in median survival time at 2.5 mg/kg, iv relative to control", "type": "functional, organism-based", "set-up": "dose 2.5 mg/kg"}}, "note": "Calls of active or inactive are those of the source. The rule behind the calls is not given here.", "data": [{"smiles": "Cc1cc(N[C@H](CCCCN)C(=O)NO)cc(C)c1F", "values": [{"measurement": "solubility", "setting": "[1]", "result": "> 5", "unit": "µg/mL"}, {"measurement": "logD", "setting": "[2]", "result": "< 3"}, {"measurement": "Ki", "setting": "Lethal factor", "result": 8.2, "unit": "nM"}]}, {"smiles": "CO[C@H](C[C@H](CCN(C)CCCc1ccccc1)C(=O)NO)c1ccc(F)cc1", "values": [{"measurement": "solubility", "setting": "[1]", "result": "> 5", "unit": "µg/mL"}, {"measurement": "logD", "setting": "[2]", "result": "< 3"}, {"measurement": "Ki", "setting": "Lethal factor", "result": 42, "unit": "nM"}]}, {"smiles": "Cc1cc(N[C@H](CCCCNCc2ccc(Cl)cc2)C(=O)NO)cc(C)c1F", "values": [{"measurement": "solubility", "setting": "[1]", "result": "> 5", "unit": "µg/mL"}, {"measurement": "logD", "setting": "[2]", "result": "< 3"}, {"measurement": "Ki", "setting": "Lethal factor", "result": 1.1, "unit": "nM"}]}, {"smiles": "CO[C@H](C[C@H](CCN1CCNCC1)C(=O)NO)c1ccc(F)cc1", "values": [{"measurement": "solubility", "setting": "[1]", "result": "> 5", "unit": "µg/mL"}, {"measurement": "logD", "setting": "[2]", "result": "< 3"}, {"measurement": "Ki", "setting": "Lethal factor", "result": 90, "unit": "nM"}]}, {"smiles": "Cc1cc(S(=O)(=O)NCCCC[C@@H](Nc2cc(C)c(F)c(C)c2)C(=O)NO)ccc1F", "values": [{"measurement": "solubility", "setting": "[1]", "result": "> 5", "unit": "µg/mL"}, {"measurement": "logD", "setting": "[2]", "result": "< 3"}, {"measurement": "Ki", "setting": "Lethal factor", "result": 3.1, "unit": "nM"}]}, {"smiles": "CO[C@H](C[C@H](CCN1CCCCC1)C(=O)NO)c1ccc(F)cc1", "values": [{"measurement": "Ki", "setting": "Lethal factor", "result": 230, "unit": "nM"}]}, {"smiles": "COc1ccc(CNCCCC[C@@H](Nc2cc(C)c(F)c(C)c2)C(=O)NO)cc1", "values": [{"measurement": "solubility", "setting": "[1]", "result": "> 5", "unit": "µg/mL"}, {"measurement": "logD", "setting": "[2]", "result": "< 3"}, {"measurement": "Ki", "setting": "Lethal factor", "result": 0.44, "unit": "nM"}]}, {"smiles": "Cc1cc(N[C@H](CCCCNCCc2ccc(F)cc2)C(=O)NO)cc(C)c1F", "values": [{"measurement": "solubility", "setting": "[1]", "result": "> 5", "unit": "µg/mL"}, {"measurement": "logD", "setting": "[2]", "result": "< 3"}]}, {"smiles": "Cc1cc(C(=O)NCCCC[C@@H](Nc2cc(C)c(F)c(C)c2)C(=O)NO)ccc1F", "values": [{"measurement": "solubility", "setting": "[1]", "result": "> 5", "unit": "µg/mL"}, {"measurement": "logD", "setting": "[2]", "result": "< 3"}, {"measurement": "Ki", "setting": "Lethal factor", "result": 7.3, "unit": "nM"}]}, {"smiles": "Cc1cc(N[C@H](CCCCNCc2ccccc2F)C(=O)NO)cc(C)c1F", "values": [{"measurement": "solubility", "setting": "[1]", "result": "> 5", "unit": "µg/mL"}, {"measurement": "logD", "setting": "[2]", "result": "< 3"}, {"measurement": "Ki", "setting": "Lethal factor", "result": 0.69, "unit": "nM"}]}, {"smiles": "Cc1ccc(CNCCCC[C@@H](Nc2cc(C)c(F)c(C)c2)C(=O)NO)cc1", "values": [{"measurement": "solubility", "setting": "[1]", "result": "> 5", "unit": "µg/mL"}, {"measurement": "logD", "setting": "[2]", "result": "< 3"}, {"measurement": "Ki", "setting": "Lethal factor", "result": 0.41, "unit": "nM"}]}, {"smiles": "CO[C@H](C[C@H](CCN1CCCC(Cc2ccc(F)cc2)C1)C(=O)NO)c1ccc(F)cc1", "note": "(stereo partly specified)", "values": [{"measurement": "solubility", "setting": "[1]", "result": "> 5", "unit": "µg/mL"}, {"measurement": "logD", "setting": "[2]", "result": "< 3"}, {"measurement": "Ki", "setting": "Lethal factor", "result": 33, "unit": "nM"}]}, {"smiles": "CO[C@H](C[C@H](CCN1CCN(Cc2ccccc2)CC1)C(=O)NO)c1ccc(F)cc1", "values": [{"measurement": "Ki", "setting": "Lethal factor", "result": 115, "unit": "nM"}]}, {"smiles": "CO[C@H](C[C@H](CCN1CCN(c2ccccc2)CC1)C(=O)NO)c1ccc(F)cc1", "values": [{"measurement": "Ki", "setting": "Lethal factor", "result": 151, "unit": "nM"}]}, {"smiles": "Cc1cc(NC(=O)NCCCC[C@@H](Nc2cc(C)c(F)c(C)c2)C(=O)NO)ccc1F", "values": [{"measurement": "solubility", "setting": "[1]", "result": "> 5", "unit": "µg/mL"}, {"measurement": "logD", "setting": "[2]", "result": "< 3"}, {"measurement": "Ki", "setting": "Lethal factor", "result": 9.3, "unit": "nM"}]}, {"smiles": "CO[C@H](C[C@H](CCN(C)CCCc1ccc(F)c(C)c1)C(=O)NO)c1ccc(F)cc1", "values": [{"measurement": "solubility", "setting": "[1]", "result": "> 5", "unit": "µg/mL"}, {"measurement": "logD", "setting": "[2]", "result": "< 3"}]}, {"smiles": "Cc1cc(N[C@H](CCCCNCc2cccc(F)c2)C(=O)NO)cc(C)c1F", "values": [{"measurement": "solubility", "setting": "[1]", "result": "> 5", "unit": "µg/mL"}, {"measurement": "logD", "setting": "[2]", "result": "< 3"}, {"measurement": "Ki", "setting": "Lethal factor", "result": 0.85, "unit": "nM"}]}, {"smiles": "CO[C@H](C[C@H](CCN1CCN(CCc2ccccc2)CC1)C(=O)NO)c1ccc(F)cc1", "values": [{"measurement": "Ki", "setting": "Lethal factor", "result": 118, "unit": "nM"}]}, {"smiles": "CO[C@H](C[C@H](CCN(C)Cc1ccc(-c2ccc(F)c(C)c2)cc1)C(=O)NO)c1ccc(F)cc1", "values": [{"measurement": "Ki", "setting": "Lethal factor", "result": 135, "unit": "nM"}]}, {"smiles": "Cc1cc(N[C@H](CCCCNCCCc2ccc(F)cc2)C(=O)NO)cc(C)c1F", "values": [{"measurement": "solubility", "setting": "[1]", "result": "> 5", "unit": "µg/mL"}, {"measurement": "logD", "setting": "[2]", "result": "< 3"}, {"measurement": "Ki", "setting": "Lethal factor", "result": 1.3, "unit": "nM"}]}, {"smiles": "CO[C@H](C[C@H](CCN1CCCC1)C(=O)NO)c1ccc(F)cc1", "values": [{"measurement": "Ki", "setting": "Lethal factor", "result": 122, "unit": "nM"}]}, {"smiles": "Cc1cc(N[C@H](CCCCNCc2ccc(F)cc2)C(=O)NO)cc(C)c1F", "values": [{"measurement": "solubility", "setting": "[1]", "result": "> 5", "unit": "µg/mL"}, {"measurement": "logD", "setting": "[2]", "result": "< 3"}]}, {"smiles": "Cc1cc(CNCCCC[C@@H](Nc2cc(C)c(F)c(C)c2)C(=O)NO)ccc1F", "values": [{"measurement": "solubility", "setting": "[1]", "result": "> 5", "unit": "µg/mL"}, {"measurement": "inhibition", "setting": "Rattus norvegicus [3]", "result": "Active"}, {"measurement": "logD", "setting": "[2]", "result": "< 3"}, {"measurement": "inhibition", "setting": "Rattus norvegicus [4]", "result": "Active"}]}, {"smiles": "CO[C@H](C[C@H](CCN(C)C)C(=O)NO)c1ccc(F)cc1", "values": [{"measurement": "solubility", "setting": "[1]", "result": "> 5", "unit": "µg/mL"}, {"measurement": "logD", "setting": "[2]", "result": "< 3"}, {"measurement": "Ki", "setting": "Lethal factor", "result": 96, "unit": "nM"}]}, {"smiles": "Cc1cc(N[C@H](CCCCNCc2ccc([N+](=O)[O-])cc2)C(=O)NO)cc(C)c1F", "values": [{"measurement": "solubility", "setting": "[1]", "result": "> 5", "unit": "µg/mL"}, {"measurement": "logD", "setting": "[2]", "result": "< 3"}, {"measurement": "Ki", "setting": "Lethal factor", "result": 0.3, "unit": "nM"}]}, {"smiles": "Cc1cc(N[C@H](CCCCNCc2ccc(C(C)(C)C)cc2)C(=O)NO)cc(C)c1F", "values": [{"measurement": "solubility", "setting": "[1]", "result": "> 5", "unit": "µg/mL"}, {"measurement": "logD", "setting": "[2]", "result": "< 3"}, {"measurement": "Ki", "setting": "Lethal factor", "result": 1.4, "unit": "nM"}]}, {"smiles": "CO[C@H](C[C@H](CCN1CCCC(CO)C1)C(=O)NO)c1ccc(F)cc1", "note": "(stereo partly specified)", "values": [{"measurement": "solubility", "setting": "[1]", "result": "> 5", "unit": "µg/mL"}, {"measurement": "logD", "setting": "[2]", "result": "< 3"}, {"measurement": "Ki", "setting": "Lethal factor", "result": 99, "unit": "nM"}]}, {"smiles": "CO[C@H](C[C@H](CCN1CCOCC1)C(=O)NO)c1ccc(F)cc1", "values": [{"measurement": "Ki", "setting": "Lethal factor", "result": 350, "unit": "nM"}]}, {"smiles": "Cc1cc(N[C@H](CCCCNCc2ccc(C(F)(F)F)cc2)C(=O)NO)cc(C)c1F", "values": [{"measurement": "solubility", "setting": "[1]", "result": "> 5", "unit": "µg/mL"}, {"measurement": "logD", "setting": "[2]", "result": "< 3"}, {"measurement": "Ki", "setting": "Lethal factor", "result": 0.47, "unit": "nM"}]}]}
